# Measured values taken from ChEMBL document CHEMBL1155318, “Discovery of novel phenethylpyridone derivatives as potent melanin-concentrating hormone 1 receptor antagonists” (Bioorg Med Chem Lett, 2009).
# How the values were obtained:
# [1] = molecular target: T1, Melanin-concentrating hormone receptor 1 (Homo sapiens, UniProt Q99705); test: Displacement of [125I]MCH from human recombinant MCH1R expressed on CHOK1 cell membrane; type: cell membranes, CHO-K1
# How it was run: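 Competition binding with [125I]MCH on membranes of CHO-K1 cells expressing human recombinant MCH-1R. Inhibition of radioligand binding is measured. Values are means of n = 2.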
# [2] = Metabolic stability in mouse liver microsomes after 30 mmins; type: ADME, Microsome; details: read-out: Stability
# How it was run: (§1)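 Hepatic microsomes (human or mouse) are incubated with compound for 30 min. The read-out is % of parent remaining. Values are means of n = 2.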
# [3] = Metabolic stability in human liver microsomes after 30 mmins; type: ADME, Microsome; details: read-out: Stability; how it was run: as §1
# Mu-type opioid receptor = Mu-type opioid receptor (Homo sapiens, UniProt P35372); test: Inhibition of mu-type opioid receptor
# Histamine H1 receptor = Histamine H1 receptor (Homo sapiens, UniProt P35367); test: Inhibition of histamine H1 receptor
# Histamine H3 receptor = Histamine H3 receptor (Homo sapiens, UniProt Q9Y5N1); test: Inhibition of histamine H3 receptor
# Histamine H4 receptor = Histamine H4 receptor (Homo sapiens, UniProt Q9H3N8); test: Inhibition of histamine H4 receptor
# [4] = molecular target: Delta-type opioid receptor (Homo sapiens, UniProt P41143); test: Inhibition of delta-type opioid receptor
# [5] = molecular target: T1, Melanin-concentrating hormone receptor 1; test: Antagonistic activity against MCH1R expressed on CHOK1 cells assessed as intracellular calcium mobilization by FLIPR; type: functional, cell-based, CHO-K1
# [6] = Inhibition of adrenergic alpha1 receptor
# Histamine H2 receptor = Histamine H2 receptor (Homo sapiens, UniProt P25021); test: Inhibition of histamine H2 receptor
# Adenosine receptor A2a = Adenosine receptor A2a (Homo sapiens, UniProt P29274); test: Inhibition of adenosine receptor A2A
# [7] = molecular target: Kappa-type opioid receptor (Homo sapiens, UniProt P41145); test: Inhibition of kappa-type opioid receptor
# [8] = molecular target: T2, Muscarinic acetylcholine receptor M1 (Homo sapiens, UniProt P11229); test: Inhibition of muscarinic M1 receptor
# T2 sequence (P11229 whole entry): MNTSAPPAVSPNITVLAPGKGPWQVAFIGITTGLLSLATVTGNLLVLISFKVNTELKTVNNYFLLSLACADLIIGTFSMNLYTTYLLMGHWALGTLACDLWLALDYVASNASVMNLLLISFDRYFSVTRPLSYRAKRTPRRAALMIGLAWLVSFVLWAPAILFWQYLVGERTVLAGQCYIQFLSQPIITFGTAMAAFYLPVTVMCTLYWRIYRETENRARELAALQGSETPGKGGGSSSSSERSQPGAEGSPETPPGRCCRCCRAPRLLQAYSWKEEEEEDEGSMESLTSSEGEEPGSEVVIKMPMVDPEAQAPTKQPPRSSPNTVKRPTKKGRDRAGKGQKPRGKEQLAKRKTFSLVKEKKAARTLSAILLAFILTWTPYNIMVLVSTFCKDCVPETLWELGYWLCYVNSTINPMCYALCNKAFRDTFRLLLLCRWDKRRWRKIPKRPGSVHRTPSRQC
# [9] = molecular target: Voltage-gated inwardly rectifying potassium channel KCNH2 (Homo sapiens, UniProt Q12809); test: Inhibition of human ERG potassium channel 1
# Chain of Voltage-gated inwardly rectifying potassium channel KCNH2 (Q12809 whole entry): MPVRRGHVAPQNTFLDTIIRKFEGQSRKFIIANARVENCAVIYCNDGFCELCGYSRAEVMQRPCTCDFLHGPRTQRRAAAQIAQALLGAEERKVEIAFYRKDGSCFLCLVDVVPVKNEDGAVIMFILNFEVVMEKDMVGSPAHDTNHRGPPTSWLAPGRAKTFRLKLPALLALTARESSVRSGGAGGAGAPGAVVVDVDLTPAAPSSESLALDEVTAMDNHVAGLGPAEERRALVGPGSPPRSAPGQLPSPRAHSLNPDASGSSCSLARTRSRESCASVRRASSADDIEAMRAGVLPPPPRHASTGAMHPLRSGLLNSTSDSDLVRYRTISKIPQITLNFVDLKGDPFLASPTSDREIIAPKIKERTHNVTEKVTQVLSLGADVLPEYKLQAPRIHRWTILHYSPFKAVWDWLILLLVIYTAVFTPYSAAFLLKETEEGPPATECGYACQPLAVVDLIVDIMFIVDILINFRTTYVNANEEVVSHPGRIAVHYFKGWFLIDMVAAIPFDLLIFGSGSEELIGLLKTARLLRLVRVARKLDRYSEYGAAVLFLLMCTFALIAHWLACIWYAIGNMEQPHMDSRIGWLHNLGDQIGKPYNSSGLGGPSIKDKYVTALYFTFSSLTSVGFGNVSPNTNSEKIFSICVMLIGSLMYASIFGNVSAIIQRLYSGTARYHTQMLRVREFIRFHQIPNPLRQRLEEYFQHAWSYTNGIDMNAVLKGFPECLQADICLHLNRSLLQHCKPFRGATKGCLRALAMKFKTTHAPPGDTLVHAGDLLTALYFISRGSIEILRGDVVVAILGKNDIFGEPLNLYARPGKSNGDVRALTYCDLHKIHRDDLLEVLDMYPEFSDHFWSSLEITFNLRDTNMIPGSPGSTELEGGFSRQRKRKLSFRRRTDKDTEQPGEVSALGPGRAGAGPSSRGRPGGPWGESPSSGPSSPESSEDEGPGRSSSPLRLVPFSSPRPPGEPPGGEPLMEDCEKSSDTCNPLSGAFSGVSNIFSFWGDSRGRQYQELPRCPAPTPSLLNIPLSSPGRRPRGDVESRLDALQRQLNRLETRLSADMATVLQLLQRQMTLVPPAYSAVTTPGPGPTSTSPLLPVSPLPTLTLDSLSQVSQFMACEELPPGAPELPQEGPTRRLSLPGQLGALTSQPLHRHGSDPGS
# T1 sequence (Q99705 whole entry): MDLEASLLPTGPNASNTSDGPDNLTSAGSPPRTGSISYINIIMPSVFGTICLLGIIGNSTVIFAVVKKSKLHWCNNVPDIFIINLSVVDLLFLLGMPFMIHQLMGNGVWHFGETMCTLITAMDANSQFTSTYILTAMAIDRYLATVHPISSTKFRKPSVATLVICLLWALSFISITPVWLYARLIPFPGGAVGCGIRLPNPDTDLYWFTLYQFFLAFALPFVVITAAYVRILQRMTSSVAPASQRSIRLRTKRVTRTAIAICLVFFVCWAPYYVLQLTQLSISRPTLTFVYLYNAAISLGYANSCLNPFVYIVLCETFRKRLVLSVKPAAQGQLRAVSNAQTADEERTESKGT
# Chain of Delta-type opioid receptor (P41143 whole entry): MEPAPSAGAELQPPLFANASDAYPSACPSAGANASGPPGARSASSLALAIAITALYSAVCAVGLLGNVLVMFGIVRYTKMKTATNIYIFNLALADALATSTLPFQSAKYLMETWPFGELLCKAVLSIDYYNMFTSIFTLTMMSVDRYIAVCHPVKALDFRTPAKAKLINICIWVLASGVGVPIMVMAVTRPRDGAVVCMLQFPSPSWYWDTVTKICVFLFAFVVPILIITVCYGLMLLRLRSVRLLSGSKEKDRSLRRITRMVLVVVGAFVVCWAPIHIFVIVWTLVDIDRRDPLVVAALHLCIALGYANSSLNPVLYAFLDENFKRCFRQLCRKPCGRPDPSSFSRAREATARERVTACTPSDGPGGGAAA
# Chain of Adenosine receptor A2a (P29274 whole entry): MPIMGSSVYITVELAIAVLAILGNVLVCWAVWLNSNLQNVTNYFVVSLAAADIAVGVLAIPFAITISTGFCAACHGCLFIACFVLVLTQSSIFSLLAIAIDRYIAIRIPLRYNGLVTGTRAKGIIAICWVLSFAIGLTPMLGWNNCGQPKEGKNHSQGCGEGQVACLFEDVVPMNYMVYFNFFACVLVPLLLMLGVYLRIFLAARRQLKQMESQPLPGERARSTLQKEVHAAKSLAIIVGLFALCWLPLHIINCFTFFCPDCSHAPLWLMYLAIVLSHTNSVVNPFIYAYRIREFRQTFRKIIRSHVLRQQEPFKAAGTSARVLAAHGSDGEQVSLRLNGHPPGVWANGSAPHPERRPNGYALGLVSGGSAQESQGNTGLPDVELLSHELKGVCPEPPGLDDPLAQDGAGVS
# Chain of Histamine H3 receptor (Q9Y5N1 whole entry): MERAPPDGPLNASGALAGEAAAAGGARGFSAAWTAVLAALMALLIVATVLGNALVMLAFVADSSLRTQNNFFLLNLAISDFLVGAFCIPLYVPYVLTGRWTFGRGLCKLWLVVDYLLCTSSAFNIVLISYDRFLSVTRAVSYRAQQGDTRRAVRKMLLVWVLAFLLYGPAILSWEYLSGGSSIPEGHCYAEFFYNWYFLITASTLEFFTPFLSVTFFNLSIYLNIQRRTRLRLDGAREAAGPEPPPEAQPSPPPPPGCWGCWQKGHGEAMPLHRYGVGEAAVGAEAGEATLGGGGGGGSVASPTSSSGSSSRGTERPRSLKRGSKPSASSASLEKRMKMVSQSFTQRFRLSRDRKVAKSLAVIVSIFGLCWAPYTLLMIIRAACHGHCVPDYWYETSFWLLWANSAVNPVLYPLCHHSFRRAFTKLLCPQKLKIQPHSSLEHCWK
# Chain of Mu-type opioid receptor (P35372 whole entry): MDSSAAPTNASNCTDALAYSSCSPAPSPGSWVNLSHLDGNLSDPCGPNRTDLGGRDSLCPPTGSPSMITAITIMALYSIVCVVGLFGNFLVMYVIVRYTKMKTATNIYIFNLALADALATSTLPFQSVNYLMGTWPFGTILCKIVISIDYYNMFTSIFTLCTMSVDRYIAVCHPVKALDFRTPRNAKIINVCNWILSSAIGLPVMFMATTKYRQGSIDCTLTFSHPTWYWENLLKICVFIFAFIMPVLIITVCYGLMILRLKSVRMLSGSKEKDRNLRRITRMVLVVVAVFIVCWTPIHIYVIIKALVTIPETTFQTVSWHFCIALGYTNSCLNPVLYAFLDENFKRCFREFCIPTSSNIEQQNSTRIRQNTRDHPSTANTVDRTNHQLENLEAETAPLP
# Chain of Kappa-type opioid receptor (P41145 whole entry): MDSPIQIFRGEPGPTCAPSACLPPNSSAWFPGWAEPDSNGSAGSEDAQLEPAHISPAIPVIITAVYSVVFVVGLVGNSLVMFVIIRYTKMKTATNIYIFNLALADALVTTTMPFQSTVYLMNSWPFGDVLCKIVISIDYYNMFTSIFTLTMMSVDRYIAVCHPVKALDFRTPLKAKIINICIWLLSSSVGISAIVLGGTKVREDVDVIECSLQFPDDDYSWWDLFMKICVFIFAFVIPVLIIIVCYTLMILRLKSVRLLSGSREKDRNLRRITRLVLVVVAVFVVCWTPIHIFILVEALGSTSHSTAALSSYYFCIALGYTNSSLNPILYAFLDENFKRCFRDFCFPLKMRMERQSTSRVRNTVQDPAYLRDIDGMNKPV
# Chain of Histamine H1 receptor (P35367 whole entry): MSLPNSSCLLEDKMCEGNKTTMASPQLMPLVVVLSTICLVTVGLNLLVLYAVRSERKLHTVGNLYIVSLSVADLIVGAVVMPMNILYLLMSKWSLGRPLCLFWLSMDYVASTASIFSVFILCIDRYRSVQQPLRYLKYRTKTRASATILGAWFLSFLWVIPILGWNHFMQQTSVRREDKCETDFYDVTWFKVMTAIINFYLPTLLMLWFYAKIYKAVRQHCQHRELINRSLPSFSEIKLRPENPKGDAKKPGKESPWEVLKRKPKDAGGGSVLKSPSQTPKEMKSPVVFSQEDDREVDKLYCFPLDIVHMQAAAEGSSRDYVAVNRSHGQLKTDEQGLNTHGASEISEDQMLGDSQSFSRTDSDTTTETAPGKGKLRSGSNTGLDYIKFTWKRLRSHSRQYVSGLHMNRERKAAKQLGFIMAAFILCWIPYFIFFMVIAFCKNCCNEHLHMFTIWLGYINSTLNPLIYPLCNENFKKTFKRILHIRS
# Chain of Histamine H2 receptor (P25021 whole entry): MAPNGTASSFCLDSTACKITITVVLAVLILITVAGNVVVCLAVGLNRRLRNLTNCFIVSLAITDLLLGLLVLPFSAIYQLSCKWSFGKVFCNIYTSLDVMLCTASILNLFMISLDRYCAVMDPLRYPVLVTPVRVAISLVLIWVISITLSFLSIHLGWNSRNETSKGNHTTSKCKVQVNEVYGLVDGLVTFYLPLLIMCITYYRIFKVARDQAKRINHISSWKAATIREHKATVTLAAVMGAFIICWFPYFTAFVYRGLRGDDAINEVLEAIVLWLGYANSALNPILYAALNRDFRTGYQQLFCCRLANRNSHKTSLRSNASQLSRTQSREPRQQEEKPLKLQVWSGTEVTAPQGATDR
Compound,IC50 [1],remaining at 30 min [2],remaining at 30 min [3],other results
CCCN(CC)Cc1ccc(CCn2ccc(OCc3ccc(F)cc3)cc2=O)cc1,4.4 nM,6%,26%,–
O=c1cc(OCc2ccc(F)cc2)ccn1Cc1cccc(OCCN2CCCC2)c1,29 nM,–,–,–
CCCN(CCF)Cc1ccc(CCn2ccc(OCc3ccc(F)cc3)cc2=O)cc1,11 nM,0%,0%,–
CCCN(Cc1ccc(CCn2ccc(OCc3ccc(F)cc3)cc2=O)cc1)C(C)C,5.2 nM,1%,4%,–
O=c1cc(OCc2ccc(F)cc2)ccn1-c1ccc(CN2CCCC2)cc1,> 1000 nM,–,–,–
O=c1cc(OCc2ccc(F)cc2)ccn1-c1ccc(OCCN2CCCC2)cc1,5.6 nM,–,–,–
CCCN(CCC)Cc1ccc(CCn2ccc(OCc3ccc(F)cc3)cc2=O)cc1,3.3 nM,1%,1%,–
CCCN(C)Cc1ccc(CCn2ccc(OCc3ccc(F)cc3)cc2=O)cc1,3.5 nM,22%,58%,–
O=c1cc(OCc2ccc(F)cc2)ccn1Cc1cccc(OCCCN2CCCC2)c1,30 nM,–,–,–
CCN(CC)Cc1ccc(CCn2ccc(OCc3ccc(F)cc3)cc2=O)cc1,–,26%,54%,–

# More lines, main results first:
IC50 [1],remaining at 30 min [2],remaining at 30 min [3],Compound,other results
> 1000 nM,–,–,O=c1cc(OCc2ccc(F)cc2)ccn1CCc1ccc(N2CCCC2)cc1,–
5 nM,39%,60%,O=c1cc(OCc2ccc(F)cc2)ccn1CCc1ccc(CN2CCCC2)cc1,–
4.9 nM,0%,0%,CCCN(Cc1ccc(CCn2ccc(OCc3ccc(F)cc3)cc2=O)cc1)CC(C)C,–
> 1000 nM,–,–,O=c1cc(OCc2ccc(F)cc2)ccn1-c1cccc(OCCN2CCCC2)c1,–
3.5 nM,1%,1%,CCCN(Cc1ccc(CCn2ccc(OCc3ccc(F)cc3)cc2=O)cc1)C1CCCC1,–
–,62%,85%,CCCNCc1ccc(CCn2ccc(OCc3ccc(F)cc3)cc2=O)cc1,IC50 (Mu-type opioid receptor): > 5 µM; IC50 (Histamine H1 receptor): > 5 µM; IC50 (Histamine H3 receptor): > 5 µM; IC50 (Histamine H4 receptor): > 5 µM; IC50 [4]: > 5 µM; IC50 [5]: 20 nM; IC50 [6]: > 5 µM; IC50 (Histamine H2 receptor): > 5 µM; IC50 (Adenosine receptor A2a): > 5 µM; IC50 [7]: > 5 µM; IC50 [8]: > 5 µM
11 nM,76%,87%,CCCNCc1ccc(CCn2ccc(OCc3ccc(F)cc3)cc2=O)cn1,–
7 nM,93%,91%,CCCNCc1ccc(CCn2ccc(OCc3ccc(F)cc3)cc2=O)nc1,IC50 (Mu-type opioid receptor): > 5 µM; IC50 (Histamine H1 receptor): > 5 µM; IC50 (Histamine H3 receptor): > 5 µM; IC50 (Histamine H4 receptor): > 5 µM; IC50 [4]: > 5 µM; IC50 [9]: 5.1 µM; IC50 [5]: 27 nM; IC50 [6]: > 5 µM; IC50 (Histamine H2 receptor): > 5 µM; IC50 (Adenosine receptor A2a): > 5 µM; IC50 [7]: > 5 µM; IC50 [8]: > 5 µM
5.4 nM,0%,0%,CCCN(CCOC)Cc1ccc(CCn2ccc(OCc3ccc(F)cc3)cc2=O)cc1,–
34 nM,74%,72%,CCCNCc1ccc(COn2ccc(OCc3ccc(F)cc3)cc2=O)cc1,–
